ChEMBL document CHEMBL1671835, “Discovery of a Potent, S1P3-Sparing Benzothiazole Agonist of Sphingosine-1-Phosphate Receptor 1 (S1P1)” (ACS Med Chem Lett, 2011)

Key:
[1] = molecular target: T1, Sphingosine 1-phosphate receptor 3 (Homo sapiens, UniProt Q99500); assay: Agonist activity at human S1P3 receptor expressed in CHO-K1 cells co-expressing Gq/i5 G-protein assessed as calcium mobilization by FLIPR assay relative to S1P; assay type: functional, cell-based
How it was run: (§1)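 hS1P3 and Gq/i5 co-transfected into CHO-K1 cells; agonism read as Ca2+ mobilization. Percent efficacy is relative to 0.200 μM S1P, and >top concentration is reported when activity stays under 10% of control. Each value is the mean of at least two determinations.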

[2] = molecular target: T1, Sphingosine 1-phosphate receptor 3; assay: Agonist activity at human S1P3 receptor expressed in CHO-K1 cells co-expressing Gq/i5 G-protein assessed as calcium mobilization by FLIPR assay; assay type: functional, cell-based; how it was run: as §1
[3] = molecular target: T2, Sphingosine 1-phosphate receptor 1 (Homo sapiens, UniProt P21453); assay: Agonist activity at human S1P1 receptor expressed in human U2OS cells co-expressing eGFP assessed as receptor internalization after 1 hr; assay type: functional, cell-based
How it was run: (§2)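 hS1P1-GFP fusion expressed in U2OS cells; agonism read as receptor internalization. Percent efficacy is relative to 1.00 μM reference agonist, and >top concentration is reported when activity stays under 10% of control. Each value is the mean of at least two determinations.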

[4] = molecular target: T2, Sphingosine 1-phosphate receptor 1; assay: Agonist activity at human S1P1 receptor expressed in human U2OS cells co-expressing eGFP assessed as receptor internalization after 1 hr relative to 1-(4-(6-benzylbenzofuran-2-yl)-3-fluorobenzyl)azetidine-3-carboxylic acid; assay type: functional, cell-based; how it was run: as §2
[5] = Fraction unbound in rat plasma at 5 ug/ml by ultracentrifugation analysis; assay type: ADME, cell-free
How it was run: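 Plasma protein binding determined by ultracentrifugation at 5.0 μg/mL test compound.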

T1 sequence (Q99500 whole entry): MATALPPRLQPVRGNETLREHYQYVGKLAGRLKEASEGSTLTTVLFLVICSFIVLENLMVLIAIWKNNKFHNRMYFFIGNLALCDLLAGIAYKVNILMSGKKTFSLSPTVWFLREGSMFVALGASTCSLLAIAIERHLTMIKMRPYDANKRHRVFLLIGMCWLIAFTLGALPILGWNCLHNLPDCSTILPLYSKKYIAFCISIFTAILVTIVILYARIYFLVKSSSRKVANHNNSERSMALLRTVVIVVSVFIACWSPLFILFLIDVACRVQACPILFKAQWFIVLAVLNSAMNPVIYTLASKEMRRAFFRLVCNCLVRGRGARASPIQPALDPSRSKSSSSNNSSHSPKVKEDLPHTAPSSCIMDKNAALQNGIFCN
T2 sequence (P21453 whole entry, the tested form may be a part): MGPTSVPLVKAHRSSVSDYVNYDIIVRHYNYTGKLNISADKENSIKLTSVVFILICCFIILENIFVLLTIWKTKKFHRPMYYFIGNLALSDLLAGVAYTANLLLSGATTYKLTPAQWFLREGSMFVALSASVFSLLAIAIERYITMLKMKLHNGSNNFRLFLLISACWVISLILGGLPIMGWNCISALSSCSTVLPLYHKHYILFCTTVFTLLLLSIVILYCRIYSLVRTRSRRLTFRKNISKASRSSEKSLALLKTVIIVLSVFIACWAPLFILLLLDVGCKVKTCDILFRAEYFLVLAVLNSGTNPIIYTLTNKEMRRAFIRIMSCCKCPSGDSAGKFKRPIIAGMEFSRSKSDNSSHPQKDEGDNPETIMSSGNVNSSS

SMILES	Efficacy [1]	EC50 [2]	EC50 [3]	Efficacy [4]	fraction unbound at 5 ug/ml [5]
O=C(O)C1CN(Cc2ccc(-c3cc4ccc(Cc5ccccc5)cc4o3)c(F)c2)C1	42%	679 nM	13 nM	–	–
O=C(O)C1CN(Cc2ccc(-c3nc4cc(Cc5ccc(F)cc5F)ccc4s3)c(F)c2)C1	24%	1200 nM	42 nM	186%	–
O=C(O)C1CN(Cc2ccc(-c3nc4ccc(Cc5ccccc5)cc4s3)c(F)c2)C1	50%	–	–	84%	–
Cc1ccc(Cc2ccc3sc(-c4ccc(CN5CC(C(=O)O)C5)cc4F)nc3c2)cc1	17%	1800 nM	77 nM	132%	–
O=C(O)C1CN(Cc2ccc(-n3cc4cc(Cc5ccccc5)ccc4n3)c(F)c2)C1	43%	1110 nM	2890 nM	53%	–
O=C(O)C1CN(Cc2ccc(-c3nc4cc(Cc5cccc(F)c5)ccc4s3)c(F)c2)C1	22%	687 nM	21 nM	138%	–
O=C(O)C1CN(Cc2ccc(-c3nc4ccc(Cc5ccccc5)cc4o3)c(F)c2)C1	87%	542 nM	94 nM	108%	–
O=C(O)C1CN(Cc2ccc(-c3nc4cc(Cc5ccc(F)cc5)ccc4s3)c(F)c2)C1	37%	1910 nM	33 nM	129%	–
O=C(O)C1CN(Cc2ccc(-c3nc4ccc(Cc5ccccc5)cc4[nH]3)c(F)c2)C1	–	> 25000 nM	> 6250 nM	–	–
O=C(O)C1CN(Cc2ccc(-c3cc4cc(Cc5ccccc5)ccc4o3)c(F)c2)C1	42%	1730 nM	–	96%	0.015
O=C(O)C1CN(Cc2ccc(-c3nc4cc(Cc5ccc(Cl)cc5)ccc4s3)c(F)c2)C1	–	> 25000 nM	159 nM	117%	–
